Laboratory results taken from ChEMBL document CHEMBL1926607 (J Med Chem, 2011).

How the values were obtained:
[1] = target: T1, 5-hydroxytryptamine receptor 1A (Homo sapiens, UniProt P08908); assay: Agonist activity at human 5HT1A receptor expressed in human HeLa cells assessed as inhibition of forskolin-stimulated cAMP production […] measured after 2 hrs by RIA; type: functional, cell-based
T1 sequence (P08908 whole entry): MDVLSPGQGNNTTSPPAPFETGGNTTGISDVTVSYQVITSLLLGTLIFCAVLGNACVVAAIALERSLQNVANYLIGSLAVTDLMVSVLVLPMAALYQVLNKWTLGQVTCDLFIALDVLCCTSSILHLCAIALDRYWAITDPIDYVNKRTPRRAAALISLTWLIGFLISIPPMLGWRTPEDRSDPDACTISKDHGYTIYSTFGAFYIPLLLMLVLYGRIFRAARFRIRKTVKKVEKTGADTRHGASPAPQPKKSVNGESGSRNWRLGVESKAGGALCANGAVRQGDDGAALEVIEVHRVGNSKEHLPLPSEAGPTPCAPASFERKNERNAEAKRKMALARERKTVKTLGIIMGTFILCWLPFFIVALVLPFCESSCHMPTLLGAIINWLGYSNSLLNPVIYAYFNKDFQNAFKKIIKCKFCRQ
In short: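 HeLa cells stably expressing the h5-HT1AR, grown in DMEM with 2 mM glutamine, 1 mM pyruvate and 10% heat-inactivated FCS, and used after 2–3 days at about 7.5 × 10^4 cells/well. After a PBS wash, cells were incubated 10 min in PBS with 0.5 mM isobutylmethylxanthine and 10 μM forskolin, with or without compound. The reaction was stopped with ice-cold ethanol, extracted 2 h and lyophilized; cAMP was measured by RIA.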

[2] = target: T2, 5-hydroxytryptamine receptor 1A (Homo sapiens) (UniProt P08908); assay: Agonist activity at human 5HT1A receptor expressed in human HeLa cells assessed as inhibition of forskolin-stimulated cAMP production pretreated 20 mins before forskolin challenge measured after 2 hrs by RIA relative to control; type: functional, cell-based
T2 sequence (whole entry): T1 sequence (P08908 whole entry)

Mus musculus = assay: Antihypothermic activity in ip dosed Swiss mouse assessed as inhibition of 8-OH-DPAT-induced hypothermia administered 30 mins before 8-OH-DPAT challenge measured after 15 to 60 mins; type: functional; conditions: read-out: MED
In short: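 Male Swiss mice (23–28 g) were housed five per cage. Rectal temperature (probe at 2 cm) was read at 15, 30 and 60 min after injection. The response was the maximum fall from basal temperature, analysed by ANOVA with Student–Newman–Keuls test.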

[3] = Neuroprotective activity in Wistar rat hippocampi primary neuronal cells assessed as protection against serum-deprivation induced cell death at 0.1 uM after 24 hrs by MTT assay; type: functional, Hippocampus, Primary neuron
In short: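 Mixed neuron-glia cultures from E18 Wistar rat hippocampi (Neurobasal plus 10% FCS), used at 11 days in vitro. Medium replaced by saline to withdraw serum; cells held 24 h with compound. Cell survival measured by MTT reduction, expressed as % protection.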

[4] = Neuroprotective activity in Wistar rat hippocampi primary neuronal cells assessed as protection against glutamate-induced cell death at 0.1 uM treated 30 min before glutamate challenge measured after 22 hrs by MTT assay; type: functional, Hippocampus, Primary neuron
In short: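 E18 fetal Wistar rat hippocampal neurons in neuron-enriched culture (Neurobasal, 2% B27, poly-L-lysine), used at 11 days in vitro. Compound added 30 min before 1 mM glutamate, exposure 22 h. Survival by MTT (mitochondrial dehydrogenase) read-out, reported as % protection.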

[5] = Neuroprotective activity in Wistar rat hippocampi primary neuronal cells assessed as protection against oxygen-glucose deprivation induced cell death at 0.1 uM after 18 hrs by MTT assay; type: functional, Hippocampus, Primary neuron
Rattus norvegicus [6] = assay: Neuroprotective activity against permanent middle cerebral artery occlusion-induced focal ischemia in Sprague-Dawley rat assessed as decrease in total cerebral infract volume at 40 ug/kg/h, iv administered 1 hr before ischemia and 1 hr after ischemia measured after 24 hrs (reference value: 546 +/- 51 mm3); type: functional
Rattus norvegicus [7] = assay: Neuroprotective activity in permanent middle cerebral artery occlusion-induced ischemic in Sprague-Dawley rat assessed as decrease in cortical infract volume at 40 ug/kg/h, iv administered 1 hr before ischemia and 1 hr after ischemia measured after 24 hrs (reference value: 399 +/- 38 mm3); type: functional
Rattus norvegicus [8] = assay: Neuroprotective activity in permanent middle cerebral artery occlusion-induced ischemic in Sprague-Dawley rat assessed as decrease in sub-cortical infract volume at 40 ug/kg/h, iv administered 1 hr before ischemia and 1 hr after ischemia measured after 24 hrs (reference value: 147 +/- 23 mm3); type: functional

Molecule `O=C1c2ccccc2S(=O)(=O)N1CCCCNCC1CCc2ccccc2O1` (racemic) has an EC50 [1] of 1.5 nM, an Emax [2] of 94.8% and a minimal effective dose (Mus musculus) of 0.15 mg/kg. For the same molecule, the Activity [3] was 26% and the Activity [4] was 16%.

With `O=C1c2ccccc2S(=O)(=O)N1CCCCNC[C@H]1CCc2ccccc2O1` [REPINOTAN] the Activity [3] was 31%, the Activity [5] was 78% and the Activity (Rattus norvegicus [6]) was 377 mm3. For the same molecule, the Activity (Rattus norvegicus [7]) was 271 mm3 and the Activity (Rattus norvegicus [8]) was 106 mm3.
